IC50 and inhibition data for one compound are collected here from ChEMBL document CHEMBL2440064, “Synthesis and biological evaluation of 2-amino-5-aryl-3-benzylthiopyridine scaffold based potent c-Met inhibitors” (Bioorg Med Chem, 2013).

In assay [1] the target is Mast/stem cell growth factor receptor Kit (Homo sapiens, UniProt P10721). Nature of the assay: Inhibition of c-kit (unknown origin) using poly (Glu, Tyr) 4:1 as substrate after 60 mins by ELISA. The essentials: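 Purified kinase incubated with 10 µmol/L ATP in wells pre-coated with 20 µg/mL poly(Glu,Tyr)4:1. Reaction ran 60 min at 37°C. Phosphotyrosine detected with PY99 antibody, then HRP anti-mouse IgG and o-phenylenediamine/H₂O₂, read at 490 nm. IC50 taken from inhibition curves.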
In general terms: In an ELISA, binding on a coated surface is turned into a signal by an enzyme label.

Assay [2] has as its target Hepatocyte growth factor receptor (Canis lupus familiaris) (UniProt Q75ZY9). Nature of the assay: Inhibition of c-Met in MDCK cells assessed as HGF-induced cell scattering after 24 hrs by microscopic analysis. The assay is classed as cell-based. The essentials:
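MDCK cells plated at 1,500/well in 96-well plates and allowed to form clusters over 24 h. Then 24 h with compound plus 50 ng/mL recombinant human HGF in FBS-free medium. Fixed in 4% paraformaldehyde 15 min at room temperature, stained with 0.2% crystal violet and imaged by microscopy.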

In assay [3] the test system is MCF7. Nature of the assay: Antiproliferative activity against human MCF7 cells after 72 hrs. The conditions noted are these: MCF7, 72 h.

Sequence of Hepatocyte growth factor receptor (Canis lupus familiaris) (Q75ZY9 whole entry): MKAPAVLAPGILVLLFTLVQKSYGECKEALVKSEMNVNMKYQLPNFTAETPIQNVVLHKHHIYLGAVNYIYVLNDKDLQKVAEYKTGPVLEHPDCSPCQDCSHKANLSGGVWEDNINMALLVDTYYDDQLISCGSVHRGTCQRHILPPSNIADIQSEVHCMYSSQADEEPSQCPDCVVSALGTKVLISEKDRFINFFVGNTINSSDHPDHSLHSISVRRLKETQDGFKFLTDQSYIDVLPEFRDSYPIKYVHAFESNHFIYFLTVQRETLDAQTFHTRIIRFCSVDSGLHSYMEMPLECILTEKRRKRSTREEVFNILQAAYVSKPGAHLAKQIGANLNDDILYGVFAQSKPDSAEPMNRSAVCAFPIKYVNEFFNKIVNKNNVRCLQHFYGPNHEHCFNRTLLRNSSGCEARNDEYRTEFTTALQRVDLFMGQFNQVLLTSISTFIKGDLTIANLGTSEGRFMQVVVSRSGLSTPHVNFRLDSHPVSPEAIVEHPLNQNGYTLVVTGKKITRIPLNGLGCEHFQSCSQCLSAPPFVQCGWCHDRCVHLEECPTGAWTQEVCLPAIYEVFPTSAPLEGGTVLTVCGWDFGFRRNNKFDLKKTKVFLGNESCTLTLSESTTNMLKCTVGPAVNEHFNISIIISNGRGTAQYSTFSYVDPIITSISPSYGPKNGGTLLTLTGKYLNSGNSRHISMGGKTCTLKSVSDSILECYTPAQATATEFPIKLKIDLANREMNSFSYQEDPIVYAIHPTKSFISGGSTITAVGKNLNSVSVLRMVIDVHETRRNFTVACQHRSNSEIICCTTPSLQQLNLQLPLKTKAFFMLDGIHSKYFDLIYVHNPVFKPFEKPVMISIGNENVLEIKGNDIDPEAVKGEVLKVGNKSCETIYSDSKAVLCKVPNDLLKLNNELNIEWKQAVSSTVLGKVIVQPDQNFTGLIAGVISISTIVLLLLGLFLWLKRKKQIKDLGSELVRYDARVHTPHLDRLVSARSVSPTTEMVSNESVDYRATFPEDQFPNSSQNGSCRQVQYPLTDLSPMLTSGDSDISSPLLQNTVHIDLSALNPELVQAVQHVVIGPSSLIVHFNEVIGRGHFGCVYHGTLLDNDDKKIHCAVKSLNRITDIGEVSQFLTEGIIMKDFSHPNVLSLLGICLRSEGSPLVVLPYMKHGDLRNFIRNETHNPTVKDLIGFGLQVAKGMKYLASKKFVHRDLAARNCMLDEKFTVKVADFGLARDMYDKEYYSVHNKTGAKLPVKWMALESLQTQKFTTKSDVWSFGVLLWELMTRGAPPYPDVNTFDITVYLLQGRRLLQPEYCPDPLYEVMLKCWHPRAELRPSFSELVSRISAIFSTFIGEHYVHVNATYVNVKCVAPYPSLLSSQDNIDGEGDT
Sequence of Mast/stem cell growth factor receptor Kit (P10721 whole entry): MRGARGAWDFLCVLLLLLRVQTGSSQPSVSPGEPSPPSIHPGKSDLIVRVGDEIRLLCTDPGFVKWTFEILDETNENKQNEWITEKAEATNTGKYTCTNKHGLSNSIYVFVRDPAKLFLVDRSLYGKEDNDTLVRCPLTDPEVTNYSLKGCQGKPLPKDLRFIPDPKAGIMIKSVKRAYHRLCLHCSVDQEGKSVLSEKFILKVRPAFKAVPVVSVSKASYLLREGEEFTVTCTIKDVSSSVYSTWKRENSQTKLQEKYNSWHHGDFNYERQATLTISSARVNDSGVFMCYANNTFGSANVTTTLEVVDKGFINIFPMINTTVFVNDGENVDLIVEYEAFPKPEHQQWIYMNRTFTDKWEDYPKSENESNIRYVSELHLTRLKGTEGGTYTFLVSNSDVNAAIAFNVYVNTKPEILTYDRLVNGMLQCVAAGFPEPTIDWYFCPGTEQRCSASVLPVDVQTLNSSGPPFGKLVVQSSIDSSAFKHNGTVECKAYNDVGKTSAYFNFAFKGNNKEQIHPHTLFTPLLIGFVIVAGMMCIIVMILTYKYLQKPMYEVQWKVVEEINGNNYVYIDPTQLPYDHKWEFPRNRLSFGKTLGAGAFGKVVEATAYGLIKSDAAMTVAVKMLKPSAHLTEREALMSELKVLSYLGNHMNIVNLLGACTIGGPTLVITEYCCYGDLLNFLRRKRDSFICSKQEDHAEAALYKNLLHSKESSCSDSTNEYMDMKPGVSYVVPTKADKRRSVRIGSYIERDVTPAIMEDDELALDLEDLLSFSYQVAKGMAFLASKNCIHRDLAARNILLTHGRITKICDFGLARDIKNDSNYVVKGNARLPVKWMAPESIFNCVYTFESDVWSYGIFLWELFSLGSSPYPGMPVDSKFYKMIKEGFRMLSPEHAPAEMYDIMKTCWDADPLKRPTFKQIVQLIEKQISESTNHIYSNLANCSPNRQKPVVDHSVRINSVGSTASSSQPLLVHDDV

What is called IC50 is the concentration at which inhibition is half-maximal. On to `C[C@@H](Sc1cc(-c2cnn(C3CCNCC3)c2)cnc1N)c1c(Cl)ccc(F)c1Cl`, for which the IC50 in assay [1] is above 1 µM; in assay [3], 11.6 µM. Besides, the inhibition result in assay [2] was “Dose-dependent effect”.
